Measured values from ChEMBL document CHEMBL4130542, “Daedophamide, a Cytotoxic Cyclodepsipeptide from a Daedalopelta sp. Sponge Collected in Indonesia” (2017).

Tests used:
Format in all cases: functional
MDA-MB-231 = assay: Cytotoxicity against human MDA-MB-231 cells after 48 hrs by sulforhodamine B assay; settings: MDA-MB-231, 48 h; for CC50: read-out: LC50 (the source's name)
Method in brief: (§1)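 Human carcinoma lines (A-549 lung, MDA-MB-231 breast adenocarcinoma, HT-29 colorectal, PSN-1 pancreas). Cell survival estimated with the NCI algorithm. Three dose-response parameters derived: GI50 (50% growth inhibition vs control cells), TGI (total growth inhibition vs control) and LC50 (50% cell death vs control). GI50 calculated by a literature procedure.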

HT-29 = assay: Cytotoxicity against human HT-29 cells after 48 hrs by sulforhodamine B assay; settings: HT-29, 48 h; for CC50: read-out: LC50 (the source's name); method in brief: as §1
A549 = assay: Cytotoxicity against human A549 cells after 48 hrs by sulforhodamine B assay; settings: A549, 48 h; for CC50: read-out: LC50 (the source's name); method in brief: as §1
PSN1 = assay: Cytotoxicity against human PSN1 cells after 48 hrs by sulforhodamine B assay; settings: PSN1, 48 h; for CC50: read-out: LC50 (the source's name); method in brief: as §1

| SMILES | GI50 (MDA-MB-231) | TGI (MDA-MB-231) | CC50 (MDA-MB-231) | GI50 (HT-29) | TGI (HT-29) | CC50 (HT-29) | GI50 (A549) | TGI (A549) | CC50 (A549) | GI50 (PSN1) | TGI (PSN1) | CC50 (PSN1) |
| --- | --- | --- | --- | --- | --- | --- | --- | --- | --- | --- | --- | --- |
| CO[C@H](C)[C@@H]1NC(=O)[C@H](CCC(N)=O)N(C)C(=O)[C@H](CC(C)C)NC(=O)[C@@H](CCCNC(=N)N)NC(=O)[C@@H](CO)NC(=O)[C@H](NC(=O)[C@@H](NC(=O)[C@H](O)[C@H](O)[C@H](CCCNC(=N)N)NC(=O)[C@@H](C)NC(=O)[C@H](C)[C@H](O)[C@H](C)C[C@H](C)CC(C)C)[C@@H](C)[C@@H](C)C(N)=O)[C@@H](C)OC(=O)[C@@H]2CCCCN2C(=O)[C@@H](CC(=O)O)NC1=O | 300 nM | 600 nM | 900 nM | 600 nM | 800 nM | 1300 nM | 400 nM | 500 nM | 700 nM | 200 nM | 300 nM | 600 nM |
| COc1cccc2c1C(=O)c1c(O)c3c(c(O)c1C2=O)C[C@@](O)(C(=O)CO)C[C@@H]3O[C@H]1C[C@H](N)[C@H](O)[C@H](C)O1 [DOXORUBICIN] | 200 nM | 500 nM | 2400 nM | 300 nM | 900 nM | > 17200 nM | 200 nM | 900 nM | > 17200 nM | 200 nM | 500 nM | 3100 nM |
